Reference: ChEMBL document CHEMBL1124671, “Carboxyalkyl dipeptides with atrial natriuretic factor potentiating and antihypertensive activity” (J Med Chem, 1989)
Activity calls are given as the source filed them. The calls are words filed in the database; no cut-off is given here.

How the values were obtained:
[1] = biological target: T1, Natriuretic peptides A (Rattus norvegicus) (UniProt P01161); test: Compound was administered subcutaneously to spontaneously hypertensive rats (SHR) and evaluated for the ability to potentiate atrial natriuretic factor (ANF)
T1 sequence (whole entry): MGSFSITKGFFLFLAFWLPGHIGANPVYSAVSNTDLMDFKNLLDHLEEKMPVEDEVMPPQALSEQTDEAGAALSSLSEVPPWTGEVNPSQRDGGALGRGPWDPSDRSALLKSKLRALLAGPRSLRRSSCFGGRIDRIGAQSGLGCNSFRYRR
Summary of the method: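 Conscious SHR given 30 mg/kg s.c. 30 min before an i.v. challenge of 30 μg/kg ANF 103–125; mean arterial pressure followed, with vehicle-treated controls. Value is the maximum increase in hypotensive response to ANF over the control group.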

Neprilysin = biological target: T2, Neprilysin (Oryctolagus cuniculus, UniProt P08049); test: Compound was evaluated for the ability to inhibit neutral endopeptidase purified from rabbit kidney
T2 sequence (P08049 whole entry): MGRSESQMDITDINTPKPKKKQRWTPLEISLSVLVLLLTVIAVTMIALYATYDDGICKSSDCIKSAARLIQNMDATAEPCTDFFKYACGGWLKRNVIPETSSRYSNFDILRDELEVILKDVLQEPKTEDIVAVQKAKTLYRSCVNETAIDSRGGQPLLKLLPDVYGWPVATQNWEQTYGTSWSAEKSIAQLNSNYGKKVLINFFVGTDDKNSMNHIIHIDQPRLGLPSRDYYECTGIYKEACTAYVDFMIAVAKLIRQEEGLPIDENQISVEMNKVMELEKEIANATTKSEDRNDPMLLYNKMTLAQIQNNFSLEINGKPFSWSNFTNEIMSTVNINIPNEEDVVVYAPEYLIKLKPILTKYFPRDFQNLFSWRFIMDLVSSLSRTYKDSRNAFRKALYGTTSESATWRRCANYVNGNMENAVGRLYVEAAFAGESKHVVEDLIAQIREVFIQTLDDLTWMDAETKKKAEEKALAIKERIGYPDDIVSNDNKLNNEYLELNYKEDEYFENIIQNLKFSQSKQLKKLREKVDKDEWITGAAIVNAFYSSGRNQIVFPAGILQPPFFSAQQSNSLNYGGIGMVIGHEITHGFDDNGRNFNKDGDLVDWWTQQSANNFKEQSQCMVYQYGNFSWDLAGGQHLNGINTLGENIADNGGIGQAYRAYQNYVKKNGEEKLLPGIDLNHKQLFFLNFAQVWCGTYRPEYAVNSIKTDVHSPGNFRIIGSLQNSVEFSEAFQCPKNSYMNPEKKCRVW
Summary of the method: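 Enzyme: purified rabbit kidney neutral endopeptidase (NEP).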

[2] = biological target: T3, Angiotensin-converting enzyme (Rattus norvegicus, UniProt P47820); test: Compound was evaluated for the ability to inhibit Angiotensin I converting enzyme in rat
T3 sequence (P47820 whole entry): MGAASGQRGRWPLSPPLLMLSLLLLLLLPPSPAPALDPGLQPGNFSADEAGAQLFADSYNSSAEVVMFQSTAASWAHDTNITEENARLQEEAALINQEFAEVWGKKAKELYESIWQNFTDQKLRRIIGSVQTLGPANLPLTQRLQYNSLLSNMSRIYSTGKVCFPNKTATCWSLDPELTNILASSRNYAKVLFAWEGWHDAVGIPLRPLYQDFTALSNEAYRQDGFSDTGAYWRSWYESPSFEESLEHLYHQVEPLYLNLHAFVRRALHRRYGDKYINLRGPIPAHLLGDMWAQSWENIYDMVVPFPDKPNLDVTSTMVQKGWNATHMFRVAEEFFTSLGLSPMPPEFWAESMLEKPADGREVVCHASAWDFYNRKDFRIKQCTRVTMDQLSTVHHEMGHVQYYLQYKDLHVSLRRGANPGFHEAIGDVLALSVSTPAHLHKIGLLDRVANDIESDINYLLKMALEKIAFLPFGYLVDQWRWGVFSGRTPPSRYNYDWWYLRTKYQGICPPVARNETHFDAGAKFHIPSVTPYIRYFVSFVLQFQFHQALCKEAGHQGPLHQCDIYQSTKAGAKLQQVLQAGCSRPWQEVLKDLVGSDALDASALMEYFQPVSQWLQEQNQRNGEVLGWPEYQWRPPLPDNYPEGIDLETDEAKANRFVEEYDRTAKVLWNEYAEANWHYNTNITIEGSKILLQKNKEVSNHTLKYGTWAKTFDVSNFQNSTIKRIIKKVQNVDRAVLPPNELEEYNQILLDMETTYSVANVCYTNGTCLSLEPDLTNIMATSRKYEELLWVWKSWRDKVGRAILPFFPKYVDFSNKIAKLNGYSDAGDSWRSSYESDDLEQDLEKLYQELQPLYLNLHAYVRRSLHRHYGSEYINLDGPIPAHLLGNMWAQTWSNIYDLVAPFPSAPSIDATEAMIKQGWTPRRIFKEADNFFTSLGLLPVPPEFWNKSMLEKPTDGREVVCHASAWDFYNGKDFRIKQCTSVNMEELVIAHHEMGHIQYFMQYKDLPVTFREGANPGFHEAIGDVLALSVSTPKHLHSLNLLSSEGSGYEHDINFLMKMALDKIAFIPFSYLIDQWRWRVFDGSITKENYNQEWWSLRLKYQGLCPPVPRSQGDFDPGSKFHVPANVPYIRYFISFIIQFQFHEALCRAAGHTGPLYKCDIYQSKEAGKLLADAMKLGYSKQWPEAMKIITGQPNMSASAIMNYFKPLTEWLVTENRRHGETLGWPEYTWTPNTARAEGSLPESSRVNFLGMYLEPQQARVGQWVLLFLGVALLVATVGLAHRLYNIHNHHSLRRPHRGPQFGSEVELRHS

[3] = biological target: T1, Natriuretic peptides A (Rattus norvegicus); settings: Cardiac atrium

Structure (SMILES) | IC50 (Neprilysin) [nM] | IC50 [2] [nM] | Delta blood pressure [1] [mmHg] | Delta blood pressure [3]
O=C(O)CCNC(=O)[C@H](Cc1ccccc1)N[C@@H](CCc1ccccc1)C(=O)O | 16 | > 1000 | 17 | 
O=C(O)[C@H](CCc1ccccc1)N[C@@H](Cc1ccccc1)C(=O)NC[C@H](O)C(=O)O (stereo in doubt; 6d) [listing 1 of 2 here] |  |  | 25 | 
O=C(O)[C@H](CO)NC(=O)[C@H](Cc1ccccc1)N[C@@H](CCc1ccccc1)C(=O)O | 393 | 320 |  | inactive
O=C(O)[C@H](CCc1ccccc1)N[C@@H](Cc1ccccc1)C(=O)NC[C@H](O)C(=O)O (stereo in doubt; 6e) [listing 1 of 2 here] |  |  | 35 | 

Further molecules by falling IC50 (Neprilysin), results first:

IC50 (Neprilysin) [nM] | IC50 [2] [nM] | Structure (SMILES) | Delta blood pressure [1] [mmHg] | Delta blood pressure [3]
21 | 640 | O=C(O)[C@H](O)CNC(=O)[C@H](Cc1ccccc1)N[C@@H](CCc1ccccc1)C(=O)O | 28 | 
20 | > 1000 | O=C(O)CCNC(=O)[C@H](Cc1ccccc1)N[C@@H](Cc1ccccc1)C(=O)O | 20 | 
15 | > 1000 | O=C(O)[C@H](CCc1ccccc1)N[C@@H](Cc1ccccc1)C(=O)NC[C@H](O)C(=O)O (stereo in doubt; 6e) [listing 2 of 2 here] |  | 
11 | > 1000 | O=C(O)[C@H](Cc1ccccc1)N[C@@H](Cc1ccccc1)C(=O)NC[C@H](O)C(=O)O | 17 | 
11 | > 1000 | O=C(O)[C@H](CCc1ccccc1)N[C@@H](Cc1ccccc1)C(=O)NC[C@H](O)C(=O)O (stereo in doubt; 6d) [listing 2 of 2 here] |  | 
